Measurements published in ChEMBL document CHEMBL1138042, “2-[(4-phenylpiperazin-1-yl)methyl]imidazo(di)azines as selective D4-ligands. Induction of penile erection by 2-[4-(2-methoxyphenyl)piperazin-1-ylmethyl]imidazo[1,2-a]pyridine (PIP3EA), a potent and selective D4 partial agonist” (J Med Chem, 2006).

How the values were obtained:
D(2) dopamine receptor [1] = biological target: T1, D(2) dopamine receptor (Homo sapiens, UniProt P14416); assay: Displacement of [3H]spiperone from human dopamine receptor D2(short) in CHO cell membrane; assay type: cell membranes
T1 sequence (P14416 whole entry): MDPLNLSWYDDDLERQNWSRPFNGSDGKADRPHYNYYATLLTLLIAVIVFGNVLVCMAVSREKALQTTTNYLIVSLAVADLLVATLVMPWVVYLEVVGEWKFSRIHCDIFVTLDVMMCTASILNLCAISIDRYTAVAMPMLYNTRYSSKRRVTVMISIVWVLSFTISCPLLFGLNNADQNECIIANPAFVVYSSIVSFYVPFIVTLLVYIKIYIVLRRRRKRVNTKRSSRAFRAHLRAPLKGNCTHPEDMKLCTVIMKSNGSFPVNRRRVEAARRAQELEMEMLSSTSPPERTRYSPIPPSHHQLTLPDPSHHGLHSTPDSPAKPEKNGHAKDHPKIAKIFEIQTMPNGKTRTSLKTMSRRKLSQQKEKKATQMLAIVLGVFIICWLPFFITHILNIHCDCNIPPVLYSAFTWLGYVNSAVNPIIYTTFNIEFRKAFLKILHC

D(3) dopamine receptor = D(3) dopamine receptor (Homo sapiens, UniProt P35462); assay: Displacement of [3H]spiperone from human dopamine receptor D3 in CHO cell membrane; assay type: cell membranes
Sequence of D(3) dopamine receptor (P35462 whole entry): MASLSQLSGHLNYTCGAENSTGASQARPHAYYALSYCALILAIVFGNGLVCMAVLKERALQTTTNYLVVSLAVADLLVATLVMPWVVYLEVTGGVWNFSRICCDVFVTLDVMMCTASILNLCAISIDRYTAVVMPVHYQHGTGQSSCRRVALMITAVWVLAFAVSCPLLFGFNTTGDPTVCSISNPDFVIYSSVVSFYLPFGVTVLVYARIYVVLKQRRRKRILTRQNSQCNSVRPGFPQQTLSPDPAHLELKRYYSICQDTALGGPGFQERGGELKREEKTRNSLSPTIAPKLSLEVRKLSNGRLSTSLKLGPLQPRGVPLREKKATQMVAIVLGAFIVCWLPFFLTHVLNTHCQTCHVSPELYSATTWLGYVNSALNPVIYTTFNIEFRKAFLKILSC

D(1A) dopamine receptor = D(1A) dopamine receptor (Sus scrofa, UniProt P50130); assay: Displacement of [3H][…] from dopamine receptor D1 in porcine striatal membrane; assay type: cell membranes, Striatum
Sequence of D(1A) dopamine receptor (P50130 whole entry): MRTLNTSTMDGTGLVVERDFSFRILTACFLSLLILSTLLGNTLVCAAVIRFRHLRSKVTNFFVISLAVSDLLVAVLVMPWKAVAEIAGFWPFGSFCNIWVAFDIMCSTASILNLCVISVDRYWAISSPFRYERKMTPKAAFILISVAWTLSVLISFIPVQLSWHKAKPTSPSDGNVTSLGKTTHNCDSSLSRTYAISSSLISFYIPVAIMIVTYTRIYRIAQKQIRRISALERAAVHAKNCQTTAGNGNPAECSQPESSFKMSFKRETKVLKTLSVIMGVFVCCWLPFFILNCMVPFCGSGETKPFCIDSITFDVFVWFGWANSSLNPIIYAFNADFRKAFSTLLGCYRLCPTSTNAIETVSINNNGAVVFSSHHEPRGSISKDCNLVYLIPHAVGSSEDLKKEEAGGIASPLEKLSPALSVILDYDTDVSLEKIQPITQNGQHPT

D(4) dopamine receptor [2] = biological target: T2, D(4) dopamine receptor (Homo sapiens, UniProt P21917); assay: Displacement of [3H]spiperone from human dopamine receptor D4.4 in CHO cell membrane; assay type: cell membranes
T2 sequence (P21917 whole entry): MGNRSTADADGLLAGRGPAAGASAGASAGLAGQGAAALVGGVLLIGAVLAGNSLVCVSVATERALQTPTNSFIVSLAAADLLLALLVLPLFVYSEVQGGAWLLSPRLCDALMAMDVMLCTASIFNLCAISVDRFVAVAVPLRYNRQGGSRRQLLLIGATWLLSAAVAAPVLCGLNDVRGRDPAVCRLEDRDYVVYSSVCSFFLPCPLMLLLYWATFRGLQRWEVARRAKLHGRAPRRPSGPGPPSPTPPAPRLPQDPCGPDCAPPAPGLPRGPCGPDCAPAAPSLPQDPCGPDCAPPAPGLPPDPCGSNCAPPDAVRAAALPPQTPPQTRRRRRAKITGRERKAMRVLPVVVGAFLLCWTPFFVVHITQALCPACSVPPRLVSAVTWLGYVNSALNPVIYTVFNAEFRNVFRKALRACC

D(2) dopamine receptor [3] = biological target: T1, D(2) dopamine receptor; assay: Displacement of [3H]spiperone from human dopamine receptor D2(long) in CHO cell membrane; assay type: cell membranes
[4] = biological target: T3, D(4) dopamine receptor (Homo sapiens) (UniProt P21917); assay: Intrinsic activity at human D4.2 receptor assessed as [3H]thymidine incorporation in CHO 10001 cells relative to quinpirole by mitogenesis assay; assay type: functional, cell-based
T3 sequence (whole entry): T2 sequence (P21917 whole entry)
In short: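 CHO10001 cells expressing human D4.2 were seeded at 5000 cells/well, grown 72 h in serum medium, then switched to serum-free medium. Compound was applied for 20 h at 8 concentrations (0.01-10 000 nM) in hexaduplicate. [³H]thymidine (0.02 µCi/well) was added for 2 h and incorporation counted.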

[5] = biological target: T4, Dopamine receptors; D2 & D4 (Homo sapiens) (UniProt P14416+P21917); assay: Selectivity for human dopamine D4.4 receptor over dopamine D2(short) receptor; assay type: protein assay
T4 sequence (P14416 whole entry, looked up, one chain of several): as the sequence (P14416 whole entry) above

[6] = biological target: T4, Dopamine receptors; D2 & D4 (Homo sapiens); assay: Selectivity for human dopamine D4.4 receptor over dopamine D2(long) receptor; assay type: protein assay
D(4) dopamine receptor [7] = biological target: T2, D(4) dopamine receptor; assay: Activity at human D4.2 receptor assessed as [3H]thymidine incorporation in CHO 10001 cells by mitogenesis assay; assay type: functional, cell-based
[8] = biological target: 5-hydroxytryptamine receptor 2A (Sus scrofa, UniProt P50129); assay: Displacement of [3H]ketanserin from 5HT2 receptor in porcine cortical membrane; assay type: cell membranes
Sequence of 5-hydroxytryptamine receptor 2A (P50129 whole entry): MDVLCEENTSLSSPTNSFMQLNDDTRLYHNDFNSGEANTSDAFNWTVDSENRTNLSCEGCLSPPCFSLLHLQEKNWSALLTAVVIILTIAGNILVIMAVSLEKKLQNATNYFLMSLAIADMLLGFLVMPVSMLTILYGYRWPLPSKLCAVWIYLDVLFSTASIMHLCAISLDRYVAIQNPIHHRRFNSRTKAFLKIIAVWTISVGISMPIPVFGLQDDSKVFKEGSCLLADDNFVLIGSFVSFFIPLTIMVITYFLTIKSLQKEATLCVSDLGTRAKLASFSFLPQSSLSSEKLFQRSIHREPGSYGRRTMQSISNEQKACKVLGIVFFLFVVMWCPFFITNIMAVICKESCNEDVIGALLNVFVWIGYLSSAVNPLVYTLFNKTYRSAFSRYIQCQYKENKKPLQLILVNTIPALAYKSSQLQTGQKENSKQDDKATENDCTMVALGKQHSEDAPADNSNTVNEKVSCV

[9] = biological target: Adrenergic receptor alpha-1 (Sus scrofa); assay: Displacement of [3H]prazosin from porcine Adrenergic alpha-1 receptor in porcine brain
[10] = Selectivity for human dopamine D4.4 receptor over porcine dopamine D1 receptor
[11] = biological target: Dopamine receptors; D3 & D4 (Homo sapiens) (UniProt P35462+P21917); assay: Selectivity for human dopamine D4.4 receptor over dopamine D3 receptor; assay type: protein assay
Sequence of Dopamine receptors; D3 & D4 (Homo sapiens) (P35462 whole entry, looked up, one chain of several): as the sequence (P35462 whole entry) above

Rattus norvegicus [12] = assay: Penile erection in Sprague-Dawley rat at 0.5 ug/kg, icv; assay type: functional; settings: in the assay text read “0.5 ug/rat” for “0.5 ug/kg”
In short: (§1)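 Male Sprague-Dawley rats (225-250 g) were dosed s.c. (0.2 mL/rat) or i.c.v. (10 µL/rat, via a stereotaxic guide cannula implanted under chloral hydrate 3 days earlier). Vehicle was ethanol diluted in water to 0.3%. Rats were acclimated 30 min in individual cages, then observed 60 min after injection. Erections were scored as penis emerging from the sheath. Means ± SEM, 6 rats/group; cannula placement was checked histologically.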

Rattus norvegicus [13] = assay: Penile erection in Sprague-Dawley rat at 5 ug/kg, sc; assay type: functional; in short: as §1
[14] = biological target: T3, D(4) dopamine receptor (Homo sapiens); assay: Intrinsic activity at human D4.4 receptor expressed in CHOK1 cells assessed as stimulation of [35S]GTP-gammaS binding relative to quinpirole; assay type: functional, cell-based; settings: CHO-K1
In short: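 Membranes from CHO cells stably expressing human D4.4 (Bmax 2.25 pmol/mg protein) in HEPES buffer pH 7.4 with 1 µM GDP at 37 °C. Test agent given at eight concentrations (0.01–10 000 nM) in hexaduplicate for 30 min, then 0.1 nM [35S]GTPγS for a further 30 min. Bound label filtered and counted.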

Rattus norvegicus [15] = assay: Penile erection in Sprague-Dawley rat at 20 ug/kg, sc; assay type: functional; in short: as §1
Rattus norvegicus [16] = assay: Penile erection in Sprague-Dawley rat at 1 ug, icv; assay type: functional; in short: as §1
D(4) dopamine receptor [17] = biological target: T2, D(4) dopamine receptor; assay: Activity at human D4.4 receptor expressed in CHOK1 cells assessed as stimulation of [35S]GTP-gammaS binding; assay type: functional, cell-based, CHO-K1
[18] = Selectivity for human dopamine D4.4 receptor over adrenergic alpha-1 receptor

SMILES | Ki (D(2) dopamine receptor [1]) [nM] | Ki (D(3) dopamine receptor) [nM] | Ki (D(1A) dopamine receptor) [nM] | Ki (D(4) dopamine receptor [2]) [nM] | Ki (D(2) dopamine receptor [3]) [nM] | Activity [4] [%] | other results
Clc1ccc(N2CCN(Cc3cn4nc(N5CCCCC5)ccc4n3)CC2)cc1Cl | 710 | 850 | 2200 | 120 | 1100 | – | –
COc1ccccc1N1CCN(Cc2cn3cc(C)cc(I)c3n2)CC1 | 97 | 470 | 5900 | 0.53 | 88 | 0 | –
N#Cc1ccc2[nH]c(CN3CCN(c4ccc(F)cc4)CC3)cc2c1 | – | – | 8600 | – | – | – | –
COc1ccccc1N1CCN(Cc2cn3cc(Br)ccc3n2)CC1 | 140 | 800 | 7100 | 0.25 | 130 | 0 | –
COc1ccccc1N1CCN(Cc2cn3cc(C)cc(C#N)c3n2)CC1 | 2700 | 3500 | 40000 | 1.3 | 4200 | – | Selectivity ratio [5]: 2080; Selectivity ratio [6]: 3230
COc1ccccc1N1CCN(Cc2cn3cc(C)cc(-n4cccn4)c3n2)CC1 | 280 | 2400 | 8700 | 1.6 | 530 | – | –
COc1ccccc1N1CCN(Cc2cn3cc(I)ccc3n2)CC1 | 72 | 600 | 6400 | 0.33 | 73 | 10 | EC50 (D(4) dopamine receptor [7]): 0.52 nM
COc1ccccc1N1CCN(Cc2cn3nc(Cl)ccc3n2)CC1 | 79 | 1400 | 7700 | 1.6 | 96 | 0 | Ki [8]: 3400 nM
COc1ccccc1N1CCN(Cc2cn3cc(C)cc(-c4ccccc4)c3n2)CC1 | 28 | 390 | 2900 | 0.84 | 49 | – | –
COc1ccccc1N1CCN(Cc2cn3cc(C)cc(N4CCOCC4)c3n2)CC1 | 100 | 2100 | 6400 | 2.3 | 210 | – | –
Fc1ccc(N2CCN(Cc3cn4ccccc4n3)CC2)cc1 | 19000 | 3100 | 8400 | 44 | 21000 | – | Selectivity ratio [5]: > 440; Ki [8]: 860 nM; Ki [9]: 260 nM; Selectivity ratio [6]: > 440; Selectivity ratio [10]: > 440; Selectivity ratio [11]: > 440
Clc1ccc(N2CCN(Cc3cn4nc(Cl)ccc4n3)CC2)cc1 | 8200 | 7700 | 5500 | 2 | 12000 | 0 | Ki [8]: 910 nM
Fc1ccc(N2CCN(Cc3cn4cccnc4n3)CC2)cc1 | 49000 | 60000 | 47000 | 2800 | 55000 | – | –
COc1ccccc1N1CCN(Cc2cn3ccccc3n2)CC1 | – | – | – | – | – | 46 | Activity (Rattus norvegicus [12]): 1.12; Ki [8]: 5900 nM; Activity (Rattus norvegicus [13]): 1.02; Activity [14]: 57%; Activity (Rattus norvegicus [15]): 2.42; Activity (Rattus norvegicus [16]): 2.32
CN1CCN(c2ccc3nc(CN4CCN(c5ccc(Cl)c(Cl)c5)CC4)cn3n2)CC1 | 7800 | 880 | 13000 | 1900 | 8000 | – | –
N#Cc1ccc2[nH]c(CN3CCN(c4ccccc4)CC3)cc2c1 | – | – | 13000 | – | – | – | –
Fc1ccc(N2CCN(Cc3cn4nc(Cl)ccc4n3)CC2)cc1 | 12000 | 5600 | 7000 | 4 | 9900 | – | –
Clc1ccc(N2CCN(Cc3cn4ccccc4n3)CC2)cc1Cl | 2700 | 1700 | 2300 | 1.4 | 3200 | 0 | Ki [8]: 1200 nM
Clc1ccc(N2CCN(Cc3cn4ccccc4n3)CC2)cc1 | 16000 | 8800 | 6700 | 7 | 15000 | 6 | Ki [8]: 1200 nM; EC50 (D(4) dopamine receptor [17]): 2.6 nM; Activity [14]: 18%; EC50 (D(4) dopamine receptor [7]): 1.8 nM
Clc1ccc2nc(CN3CCN(c4ccc(Cl)c(Cl)c4)CC3)cn2n1 | 670 | 1500 | 1500 | 1.3 | 1100 | 0 | Ki [8]: 1200 nM
Cc1cccc(C(=O)NCN2CCN(c3ccccc3C#N)CC2)c1 | – | – | – | – | – | – | Selectivity ratio [18]: 8
Clc1ccc(N2CCN(Cc3cn4cc(Br)ccc4n3)CC2)cc1Cl | 3700 | 1000 | 2500 | 0.99 | 3500 | 0 | Selectivity ratio [5]: > 440; Selectivity ratio [6]: > 440; Selectivity ratio [10]: > 440; Selectivity ratio [11]: > 440
Fc1ccc(N2CCN(Cc3cn4ccncc4n3)CC2)cc1 | 68000 | 42000 | 15000 | 500 | 64000 | – | –
COc1ccccc1N1CCN(Cc2cn3cc(C)cc(Br)c3n2)CC1 | 150 | 670 | 5600 | 0.99 | 240 | – | –
COc1ccccc1N1CCN(Cc2cn3c(-n4cccn4)cccc3n2)CC1 | 280 | 1000 | 27000 | 0.94 | 590 | – | –
